This is an account of results in PMC3065392 (Lipids, 2010).

For orientation: Kd means a measure of binding affinity in units of concentration. Read a low Kd as higher affinity.

SMILES strings stand for the structures.

The target in this assay is T1, ADRP (adipose differentiation-related protein) (Mus musculus, UniProt P43883).
T1 sequence (P43883 2-425): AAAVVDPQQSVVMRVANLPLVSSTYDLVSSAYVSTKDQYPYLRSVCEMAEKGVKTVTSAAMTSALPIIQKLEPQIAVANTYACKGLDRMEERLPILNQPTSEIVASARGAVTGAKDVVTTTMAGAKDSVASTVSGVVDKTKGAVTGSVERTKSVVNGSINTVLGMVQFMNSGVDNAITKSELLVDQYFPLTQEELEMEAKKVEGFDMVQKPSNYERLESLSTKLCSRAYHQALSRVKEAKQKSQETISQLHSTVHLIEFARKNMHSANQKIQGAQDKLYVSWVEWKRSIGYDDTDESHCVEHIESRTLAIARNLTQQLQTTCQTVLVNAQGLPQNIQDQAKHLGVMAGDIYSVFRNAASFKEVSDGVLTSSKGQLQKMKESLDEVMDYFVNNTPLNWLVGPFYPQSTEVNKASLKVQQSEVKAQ
Kind of assay: fluorescence saturation binding titration, single-site fit. The method, boiled down: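 Stepwise titration of the NBD-labelled lipid (NBD-sphingomyelin or NBD-phosphatidylcholine, 100 µM stock) into ADRP (180 nM) in 10 mM phosphate buffer, pH 7.4. After each addition, samples were mixed 3–4 min at 25°C and the NBD probe was excited; emission 490–600 nm was integrated and corrected for blank and background. Kd and Bmax come from a single-site fit of three independent measurements (mean ± SE).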

For `CCCCCCCCCCCCCCCC(=O)OC[C@H](COP(=O)([O-])OCC[N+](C)(C)C)OC(=O)CCCCCNc1ccc([N+](=O)[O-])c2nonc12` [NBD-phosphatidylcholine, 2-(6-(7-nitrobenz-2-oxa-1,3-diazol-4-yl)amino)hexanoyl-1-hexadecanoyl-sn-glycero-3-phosphocholine], binding was put at a Kd of 0.015 ± 0.003 µM. In the case of `CCCCCCCCCCCCC/C=C/[C@@H](O)[C@H](COP(=O)([O-])OCC[N+](C)(C)C)NC(=O)CCCCCNc1ccc([N+](=O)[O-])c2nonc12` [NBD-sphingomyelin, 6-((N-(7-nitrobenz-2-oxa-1,3-diazol-4-yl)amino)-hexanoyl)sphingosyl-phosphocholine], the Kd was determined as 0.257 ± 0.064 µM.
